Reference: ChEMBL document CHEMBL4610093, “Bioreductively Activatable Prodrug Conjugates of Combretastatin A-1 and Combretastatin A-4 as Anticancer Agents Targeted toward Tumor-Associated Hypoxia” (J Nat Prod, 2020)

Key:
Tubulin (Homo sapiens) [1] = biological target: T1, Tubulin (Homo sapiens) (UniProt P68371+Q9H4B7+P0DPH7+P68366+Q13509+Q71U36+P04350+Q3ZCM7+P07437+P68363+Q9BQE3+Q6PEY2+Q13885+Q9BVA1+Q9BUF5); test: Inhibition of [3H]colchicine binding to tubulin (unknown origin) at 5 uM incubated for 10 mins by scintillation counting relative to control; type: protein-complex assay
Summary of the method: (§1)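 Purified tubulin at 1.0 µM with 5.0 µM [3H]colchicine, in 1.0 M monosodium glutamate (pH 6.6), 0.5 mg/mL BSA, 0.1 M glucose-1-phosphate, 1.0 mM MgCl2, 1.0 mM GTP and 5% DMSO. Incubated 10 min at 37 °C, then filter-bound radioactivity counted. Percent inhibition taken against no-inhibitor controls, corrected for filter binding without tubulin.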

A549 [2] = test: Cytotoxicity against human A549 cells incubated for 52 hrs in oxic condition by sulforhodamine B assay; type: functional; conditions: A549, 52 h
Summary of the method: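 Normoxic arm: A549 cells at 6000 cells/well, 2 h attachment. Serial dilutions from DMSO stocks, top final concentration 50 µg/mL, in duplicate. Drug exposure 4 h under 95% air/5% CO2, then 48 h aerobic culture. Cytotoxicity read by SRB.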

A549 [3] = test: Cytotoxicity against human A549 cells incubated for 4 hrs in anoxic condition followed by oxic exposure for 48 hrs by sulforhodamine B assay; type: functional
Summary of the method: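 Anoxic arm: A549 cells handled in an anaerobic chamber (≤10 ppm O2) with medium and plates preconditioned ≥48 h. 6000 cells/well, 2 h attachment. Serial dilutions from DMSO stocks, top final concentration 50 µg/mL, in duplicate. 4 h anaerobic drug exposure, then 48 h aerobic, then SRB readout.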

A549 [4] = test: Ratio of GI50 for human A549 cells in oxic condition to GI50 for anoxic condition; type: functional
Summary of the method: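 A549 cells at 6000 cells/well. Drug exposure 4 h either anaerobic (≤10 ppm O2, preconditioned medium and plates) or under 95% air/5% CO2, then 48 h aerobic. SRB cytotoxicity read in duplicate, top final concentration 50 µg/mL. Ratio taken as oxic over anoxic value.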

[5] = Inhibition of bovine brain tubulin polymerisation preincubated for 15 mins followed by GTP addition and measured for 20 mins by turbidimetry based spectrophotometric method; set-up: species or system Bos taurus
Summary of the method: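 Bovine brain tubulin at 1.0 mg/mL (10 µM) in 0.8 M monosodium glutamate (pH 6.6) with 4% DMSO and compound. Preincubated 15 min at 30 °C, chilled, then 0.4 mM GTP added. Temperature jumped from 0 to 30 °C; turbidity at 350 nm followed for 20 min. IC50 is the concentration halving extent of assembly.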

[6] = Stability of the compound in pH 7.4 potassium phosphate buffer assessed as compound hydrolysis after 48 hrs; type: physicochemical; conditions: read-out: Drug degradation
[7] = biological target: T2, NADPH-cytochrome P450 oxidoreductase (Rattus norvegicus, UniProt P00388); test: Substrate activity at rat NADPH-cytochrome P450 oxidoreductase expressed in supersomes assessed as compound cleavage after 90 mins in anaerobic condition by HPLC analysis; conditions: read-out: Drug degradation
T2 sequence (P00388 whole entry): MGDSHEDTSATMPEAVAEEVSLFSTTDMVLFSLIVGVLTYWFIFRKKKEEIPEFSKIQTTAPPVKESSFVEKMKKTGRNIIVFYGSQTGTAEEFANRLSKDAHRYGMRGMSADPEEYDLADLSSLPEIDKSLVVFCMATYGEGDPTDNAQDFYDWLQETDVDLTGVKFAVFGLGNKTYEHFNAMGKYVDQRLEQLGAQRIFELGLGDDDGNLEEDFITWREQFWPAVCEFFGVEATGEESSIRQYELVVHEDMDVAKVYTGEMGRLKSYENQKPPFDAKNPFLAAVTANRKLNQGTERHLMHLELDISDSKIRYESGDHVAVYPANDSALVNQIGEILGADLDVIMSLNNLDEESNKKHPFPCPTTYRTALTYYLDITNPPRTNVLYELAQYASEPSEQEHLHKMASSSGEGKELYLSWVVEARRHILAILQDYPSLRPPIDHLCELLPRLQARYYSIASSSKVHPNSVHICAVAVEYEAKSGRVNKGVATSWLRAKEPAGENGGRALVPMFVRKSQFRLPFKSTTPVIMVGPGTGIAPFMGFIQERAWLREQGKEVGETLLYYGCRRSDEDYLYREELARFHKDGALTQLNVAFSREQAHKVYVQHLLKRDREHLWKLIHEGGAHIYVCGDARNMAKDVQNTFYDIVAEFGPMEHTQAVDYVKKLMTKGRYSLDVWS
Summary of the method: (§2)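 Rat POR supersomes (0.006 U) with 0.8 mM NADPH, acting on compound diluted from 10 mM DMSO stock into 200 mM potassium phosphate pH 7.4 with 0.1% Triton X-100 and 400 µM protocatechuic acid. Made anaerobic by N2 evacuation/sparging plus 0.08 U protocatechuate dioxygenase. Incubated at 37 °C, quenched with acetonitrile, quantified by HPLC against standard curves; no-POR controls.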

Tubulin (Homo sapiens) [8] = biological target: T1, Tubulin (Homo sapiens); test: Inhibition of [3H]colchicine binding to tubulin (unknown origin) at 1 uM incubated for 10 mins by scintillation counting relative to control; type: protein-complex assay; summary of the method: as §1
[9] = biological target: T2, NADPH-cytochrome P450 oxidoreductase; test: Substrate activity at rat NADPH-cytochrome P450 oxidoreductase expressed in supersomes assessed as compound cleavage after 24 hrs in anaerobic condition by HPLC analysis; conditions: read-out: Activity; summary of the method: as §2
[10] = Solubility of the compound in buffered saline; type: physicochemical; conditions: buffer
[11] = Solubility of the compound in water; type: physicochemical; conditions: buffer
[12] = Solubility of the compound in DMSO; type: physicochemical
4T1 [13] = test: Induction in necrosis in tumor of BALB/C mouse implanted with mouse 4T1 cells harboring firefly luciferase reporter gene at 180 mg/kg, ip measured after 72 to 96 hrs by hematoxylin and eosin staining based assay (reference value: 46%); type: functional
[14] = Stability of the compound in pH 7.4 potassium phosphate buffer assessed as spontaneous compound hydrolysis measured for 150 mins; type: physicochemical; conditions: pH 7.4, 2.5 h
[15] = Stability of the compound in pH 7.4 potassium phosphate buffer assessed as compound hydrolysis after 24 to 48 hrs; type: physicochemical
4T1 [16] = test: Induction of vascular damage in mouse 4T1 cells harboring firefly luciferase reporter gene implanted BALB/C mouse assessed as reduction in light emission at 120 mg/kg, ip measured after 4 hrs by Bioluminescence imaging analysis; type: functional; set-up: scale not given: the % may be the effect or the level left
Summary of the method: (§3)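 Orthotopic 4T1-luc mammary fat pad tumours (10–12 mm) in female BALB/c mice. Single IP dose of 120 mg/kg in saline given right after baseline imaging. Dynamic BLI over about 20 min after subcutaneous D-luciferin (120 mg/kg), repeated with fresh luciferin at 4, 24 and 48 h. Signal compared by area under the light emission curve.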

4T1 [17] = test: Induction of vascular damage in mouse 4T1 cells harboring firefly luciferase reporter gene implanted BALB/C mouse assessed as reduction in light emission at 120 mg/kg, ip measured up to 72 hrs by Bioluminescence imaging analysis; type: functional; set-up: scale not given: the % may be the effect or the level left; summary of the method: as §3
4T1 [18] = test: Induction in necrosis in tumor of BALB/C mouse implanted with mouse 4T1 cells harboring firefly luciferase reporter gene at 120 mg/kg, ip measured after 72 to 96 hrs by hematoxylin and eosin staining based assay (reference value: 46%); type: functional

Row | SMILES | inhibition (Tubulin (Homo sapiens) [1]) | GI50 (A549 [2]) | GI50 (A549 [3]) | RatioGI50 (A549 [4]) | IC50 [5] | degraded at 48 h [6] | metabolised at 1.5 h [7] | further results
1 | COc1ccc(/C=C\c2cc(OC)c(OC)c(OC)c2)c(O)c1O [COMBRETASTATIN A-1] | 99.6% | 1200 nM | 820 nM | – | – | – | – | –
2 | Nc1n[n+]([O-])c2ccccc2[n+]1[O-] [TIRAPAZAMINE] | – | 63000 nM | 6800 nM | 9.2 | – | – | – | –
3 | COc1cc(/C=C\c2ccc(OC)c3c2OC(C)(c2ccc([N+](=O)[O-])s2)O3)cc(OC)c1OC (centres undefined) | – | 550 nM | 720 nM | 0.76 | > 20000 nM | – | – | –
4 | COc1ccc(/C=C\c2cc(OC)c(OC)c(OC)c2)cc1OCc1ccc([N+](=O)[O-])s1 | 26% | 110 nM | 32 nM | 3.4 | > 20000 nM | 0.35% | 2.7% | –
5 | COc1cc(/C=C\c2ccc(OC)c(OC(C)c3ccc([N+](=O)[O-])s3)c2OS(=O)(=O)c2ccc(C)cc2)cc(OC)c1OC (centres undefined) | – | 4600 nM | 3300 nM | 1.4 | > 20000 nM | 0.84% | 13.5% | –
6 | O=[N+]([O-])c1nccn1CC(O)CNCCBr (centres undefined) | – | > 89000 nM | 24000 nM | – | – | – | – | –
7 | COc1ccc(/C=C\c2cc(OC)c(OC)c(OC)c2)cc1O [COMBRETASTATIN A4] | – | 4.7 nM | 6.1 nM | – | – | – | – | –
8 | COc1ccc(/C=C\c2cc(OC)c(OC)c(OC)c2)c(OCc2ccc([N+](=O)[O-])s2)c1O | 92% | 170 nM | 280 nM | 0.61 | 1700 nM | 0% | 14.2% | inhibition (Tubulin (Homo sapiens) [8]): 53%
9 | COc1ccc(/C=C\c2cc(OC)c(OC)c(OC)c2)c(OC(C)c2ccc([N+](=O)[O-])s2)c1O (centres undefined) | 90% | 180 nM | 260 nM | 0.69 | 840 nM | 0.5% | 5.6% | inhibition (Tubulin (Homo sapiens) [8]): 34%
10 | COc1ccc(/C=C\c2cc(OC)c(OC)c(OC)c2)cc1OC(C)c1ccc([N+](=O)[O-])s1 (centres undefined) | 15% | 150 nM | 38 nM | 4 | > 20000 nM | – | 4.1% | –
11 | COc1cc(/C=C\c2ccc(OC)c(OCc3ccc([N+](=O)[O-])s3)c2OS(=O)(=O)c2ccc(C)cc2)cc(OC)c1OC | – | 440 nM | 520 nM | 0.85 | > 20000 nM | 0.25% | – | –
12 | COc1ccc(/C=C\c2cc(OC)c(OC)c(OC)c2)c(OC(C)C)c1O | 94% | 63 nM | 46 nM | – | 820 nM | – | – | inhibition (Tubulin (Homo sapiens) [8]): 72%
13 | COc1ccc(/C=C\c2cc(OC)c(OC)c(OC)c2)cc1OC(C)(C)c1ccc([N+](=O)[O-])s1 | 33% | 2200 nM | 53 nM | 41.5 | > 20000 nM | 0.69% | 25.4% | metabolised at 24 h [9]: 100%; solubility [10]: Insoluble; solubility [11]: Insoluble; solubility [12]: Soluble; Activity (4T1 [13]): 47 - 55%
14 | COc1ccc(/C=C\c2cc(OC)c(OC)c(OC)c2)c(OC(C)(C)c2ccc([N+](=O)[O-])s2)c1O | 43% | 6000 nM | 480 nM | 12.5 | 1300 nM | – | 100% | Stability [14]: Stable; Stability [15]: Unstable
15 | COc1cc(/C=C\c2ccc(OC)c(OCc3ccc([N+](=O)[O-])s3)c2OC(C)C)cc(OC)c1OC | – | 1900 nM | 300 nM | 6.3 | 12000 nM | 1.59% | 1.1% | –
16 | COc1cc(/C=C\c2ccc(OC)c(OC(C)c3ccc([N+](=O)[O-])s3)c2OC(C)C)cc(OC)c1OC (centres undefined) | – | 2900 nM | 1200 nM | 2.4 | > 20000 nM | 0.69% | 3.8% | –
17 | COc1cc(/C=C\c2ccc(OC)c(OC(C)(C)c3ccc([N+](=O)[O-])s3)c2OC(C)C)cc(OC)c1OC | – | 1500 nM | 490 nM | 3.1 | 9500 nM | 4.03% | 7.6% | –
18 | COc1cc(/C=C\c2ccc(OC)c3c2OC(c2ccc([N+](=O)[O-])s2)O3)cc(OC)c1OC (centres undefined) | 25% | 46 nM | 33 nM | 1.4 | 1700 nM | – | – | –
19 | COc1cc(/C=C\c2ccc(OC)c(OCc3ccc([N+](=O)[O-])s3)c2O)cc(OC)c1OC | 58% | 320 nM | 690 nM | 0.46 | 4300 nM | 0% | 17.9% | –
20 | COc1ccc(/C=C\c2cc(OC)c(OC)c(OC)c2)cc1OP(=O)([O-])[O-].[Na+].[Na+] [FOSBRETABULIN DISODIUM] | – | – | – | – | – | – | – | Activity (4T1 [16]): >99%; Activity (4T1 [17]): >90%; Activity (4T1 [18]): 70%
21 | COc1ccc(/C=C\c2cc(OC)c(OC)c(OC)c2)c(OS(=O)(=O)c2ccc(C)cc2)c1O | 84% | 65 nM | 190 nM | – | 840 nM | – | – | inhibition (Tubulin (Homo sapiens) [8]): 50%
22 | COc1cc(/C=C\c2ccc(OC)c(OC(C)c3ccc([N+](=O)[O-])s3)c2O)cc(OC)c1OC (centres undefined) | 72% | 310 nM | 51 nM | 6.1 | 6200 nM | 0% | 25.5% | –
